Screening results from PubChem.
FXIa inh – inhibitors of human coagulation factor XIa; actives 0.14% (n = 220,000); P03951; inhibition, % at 5 µM; purified FXIa, Boc-Glu-Ala-Arg-AMC fluorogenic substrate;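 active = inhibition of at least 40%; inactive = inhibition below 40%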;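 note: fluorescence of freed AMC excited at 355 nm; 0% = enzyme without compound and 100% = no enzyme blank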
Thrombin inh – inhibitors of human thrombin. P00734. alpha-thrombin, Boc-VPR-AMC fluorogenic substrate cleavage. inhibition, % at 5 µM. actives 0.26% (n = 220,000). AID 1046;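 active = inhibition at or above 40%; inactive = inhibition below 40%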;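 note: 0% = enzyme with no compound and 100% = wells without enzyme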
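System – human alpha-thrombin protein · Reagent – Boc-VPR-AMC substrate, 15 µM final · Compound – 5 µM single dose in 0.2% DMSO · Schedule – reaction at room temperature · Technique – AMC fluorescence at 355 nm excitation and 460 nm emission · Read-out basis – % inhibition relative to enzyme controls and enzyme-free blanks · Control set – no-compound enzyme wells and no-enzyme blanks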
PERK inhibitor – blocks human PERK kinase. actives 0.17% (n = 220,000). CHO PERK-DD fusion, SEAP luminescence translation reporter. inhibition, % at 5.6 µM;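 active = inhibition above the mean inhibition of all tested compounds plus 3 SD, set separately per screening campaign, cut at about 2.9% in these data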;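 note: PERK kinase domain activated by AP20187 dimerizer at 100 nM; 0% = DMSO with dimerizer and 100% = rapamycin at 8.4 µM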
FXIIa inh – inhibitors of human coagulation factor XIIa; P00748; purified FXIIa, Boc-QGR-AMC fluorogenic substrate, 2 h; inhibition, % at 5 µM; actives 0.3% (n = 220,000); AID 800; in the data active = inhibition above about 40%;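 note: 0% = enzyme with no compound and 100% = blank without enzyme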
Furin inh – inhibitors of human furin; purified furin, fluorogenic substrate cleavage; inhibition, % at 20 µM or 30 µM; actives 0.061% (n = 220,000); AID 463115; in the data active = inhibition above about 25%
KLK5 inh – inhibitors of human kallikrein 5. AID 873. actives 0.59% (n = 210,000). Q9Y337. inhibition, % at 5 µM. recombinant hK5, fluorogenic AMC substrate cleavage;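 active = inhibition of 40% or more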;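 note: 0% = enzyme controls without compound and 100% = no-enzyme blanks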
Target sequence (Q9Y337 67-293 limits assumed): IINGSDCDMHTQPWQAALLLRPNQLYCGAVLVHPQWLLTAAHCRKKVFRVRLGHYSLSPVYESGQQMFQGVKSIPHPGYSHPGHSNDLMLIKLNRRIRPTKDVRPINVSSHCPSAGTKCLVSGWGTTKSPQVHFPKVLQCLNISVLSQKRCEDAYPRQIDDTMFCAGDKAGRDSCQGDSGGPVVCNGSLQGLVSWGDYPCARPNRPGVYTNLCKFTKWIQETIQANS
Active calls of the source: *; nt = no result given. An excerpt weighted towards active compounds, which were near 1.2% of everything screened.

SMILES | FXIa inh | Thrombin inh | PERK inhibitor | FXIIa inh | Furin inh | KLK5 inh
CCOC(=O)Cc1csc(NC(=O)CC(C)(C)CC(=O)O)n1 | 59* | 10 | 1 | 25 | -2 | 50*
COc1ccccc1NC(=O)c1sc2ncn(Cc3cccc4ccccc34)c(=O)c2c1C | 3 | -7 | 1 | 11 | -8 | -16
CCOC(=O)NC(=O)CSc1nnnn1-c1ccccc1 | 17 | 3 | -1 | 8 | 38* | -4
CCOc1ccc(CNC(=O)C(CC)n2nc(C)n3c(cc4occc43)c2=O)cc1OC (stereo not given) | 13 | 9 | -1 | 23 | -11 | 7
COc1ccccc1NC(=O)c1sc2ncn(Cc3ccc(C)cc3)c(=O)c2c1C | 29 | 99* | 1 | 17 | -14 | 30
O=C(Cn1ncc2c1-c1ccccc1OC2)Nc1cccc(Cl)c1 | 2 | 1 | 0 | 14 | 3 | -4
CCn1c(SCC(=O)N2CCCCC2)nc(O)cc1=O | -19 | -5 | 1 | 44* | -32 | 7
O=C1NC2(CCCCC2)NN1c1ccccc1 | -13 | 48* | 2 | 0 | -6 | -17
O=C(Nc1ccccc1Cl)c1ccccc1Cl | 5 | 3 | 1 | 13 | -16 | -6
COc1ccc(S(=O)(=O)n2nc(-c3ccc(Cl)cc3)cc2N)cc1OC | -4 | 4 | -2 | 7 | -5 | 48*
O=C(Cc1cccs1)Nc1nnc(CCc2ccccc2)s1 | 41* | 54* | 1 | 15 | 19 | 43*
O=C1C=C(O)c2c(O)cccc2C1=O | 11 | 55* | nt | 18 | -15 | 11
CN(C)/C=C/C1=CC(=O)CC(C)(C)C1 | -3 | -8 | 0 | 5 | -15 | -3
CC1=C(C(=O)Nc2ccccc2)C(c2cccs2)NC(=O)N1 (stereo not given) | -4 | -5 | 0 | 1 | -18 | -8
O=C(NCCO)C1CCN(C(=O)c2ccc(-c3ccccc3)cc2)CC1 | -1 | -9 | 1 | 3 | -12 | -3
CCCCCCN1C=CC=C/C1=C/C=C(C#N)C#N | 7 | 5 | -1 | 15 | 30* | -6
CCCCC(CC)C(=O)N1CCN(C(=O)c2ccco2)CC1 (stereo not given) | 4 | 3 | 0 | 12 | -22 | 1
COc1ccc2cc(-c3[nH]ncc3CN3C[C@@H]4CCC[C@H]3C4)ccc2c1 | 1 | 1 | -1 | 23 | -15 | 5
Cc1cc(=O)oc2ccc(OCC(=O)NCc3ccco3)cc12 | 8 | -1 | -1 | 19 | -17 | 3
NC(=O)Cn1nnc(-c2ccc(C(F)(F)F)cc2)n1 | 6 | -5 | 0 | 8 | 26* | 6
NC1=NC(=O)S/C1=C\c1ccc(F)cc1 | 2 | -7 | 1 | 4 | -26 | -1
O=S(=O)(CCNCc1cccs1)c1ccc(Cl)cc1 | -4 | -7 | 0 | -1 | -4 | 50*
CCOC(=O)c1cc(-c2ccccc2)sc1NC(=O)CN1C(=O)NC(CC)(c2ccccc2)C1=O (stereo not given) | 16 | 14 | -2 | 18 | -7 | 40*
Cc1ccccc1NC(=O)c1cccc(NC(=O)CCC(=O)O)c1 | -1 | -4 | 0 | 12 | -26 | 3
O=c1[nH]nc(Cc2ccc(Cl)cc2)c2ccccc12 | 0 | 21 | -1 | 5 | -5 | 54*
SMILES | FXIa inh | Thrombin inh | PERK inhibitor | FXIIa inh | Furin inh | KLK5 inh
COc1ccc(C2c3cc(OC)c(OC)cc3CCN2S(C)(=O)=O)cc1OC (stereo not given) | 25 | 29 | 1 | 46* | -7 | 11
Cn1cnnc1SCC(=O)Nc1ccc2c(c1)CCC2 | 16 | 3 | 0 | 24 | -13 | -24
CC1(C)OC(=CC=Nc2ccc(Cl)cc2)OC1(C)C | 28 | 2 | -2 | 45* | 3 | 16
CC(C(=O)NCc1ccco1)n1cc([N+](=O)[O-])cn1 (stereo not given) | -2 | 5 | 2 | 3 | -10 | -10
Nc1c(C(=O)NCc2cccnc2)sc(=S)n1-c1ccccc1 | 15 | 38 | 0 | 42* | -10 | 35
COc1ccc(/C=C/C(=O)N2CCN(S(=O)(=O)c3ccccc3)CC2)cc1OC | 34 | 25 | -1 | 22 | 4 | 48*
CCOC(=O)n1c(=O)n(Cc2c(Cl)cccc2Cl)c2ccccc21 | 2 | 6 | 1 | 14 | -17 | 42*
COc1ccc(N(C(C)C(=O)NC2CCCCCC2)S(C)(=O)=O)cc1 (stereo not given) | 3 | 28 | -1 | 13 | 2 | 62*
O=C(COC(=O)CCc1ccccc1)Nc1ncc(Cl)cc1Cl | 6 | 42* | 0 | 17 | -18 | 3
CC1(C)CC(=O)C2=C(C1)N(Cc1ccccc1)C(=O)C2(NC(=O)C(C)(C)C)C(F)(F)F (stereo not given) | 15 | 19 | 0 | 14 | -16 | 53*
CCCSc1nnc(NC(=O)Nc2ccc(F)cc2)s1 | 8 | 0 | 0 | 17 | -16 | -2
Nc1ccccc1Oc1ncc(C(F)(F)F)cc1Cl | 7 | 3 | 2.9* | 17 | -25 | -17
C=CCN1C=CC(=CC=C(C#N)C#N)C=C1 | 4 | -2 | 1 | 13 | 22 | 4
CCOC(=O)C1(CCCc2ccccc2)CCN(C(=O)C2CCCN(C(N)=O)C2)CC1 (stereo not given) | -5 | 3 | 0 | 0 | -19 | nt
COc1ccc(-c2nn(-c3ccccc3)cc2CN(C)CCn2ccnc2C)c(F)c1 | 0 | -8 | -1 | 2 | -11 | -1
C=CCOC(=O)c1c(C)nc2cc3c(cc2c1C)OCO3 | 2 | 16 | -2 | 8 | -20 | 44*
Cc1sc2c(c1C)C(=O)NC(c1cccc(O)c1)N2 (stereo not given) | 40* | 2 | 0 | 16 | -19 | -16
CCC(C)(C)NC(=O)C(c1ccccn1)N(C(=O)c1csnn1)c1ccc(C)c(C)c1 (stereo not given) | -4 | 4 | 1 | 1 | -13 | -39
O=C(Nc1ccc(N2CCN(C(=O)c3ccco3)CC2)c(Cl)c1)c1cc2ccccc2o1 | -4 | 2 | -1 | 8 | -25 | 40*
C=CCn1c(SCC(=O)Nc2nc(C)cs2)nnc1C(NC(=O)c1ccccc1)C(C)C (stereo not given) | 4 | 18 | -1 | 15 | -14 | 51*
CCC(=O)N1CCN(c2ccc(NC(=O)c3cc4ccccc4o3)cc2Cl)CC1 | -1 | -1 | 0 | 1 | -20 | 2
O=C(c1ccc(-c2ccc([N+](=O)[O-])cc2)o1)N1CCCCC1 | 22 | 61* | 0 | 25 | 16 | 19
COc1ccc(OC)c(NC(=O)CSc2nc3ccccc3cc2Cc2ccccc2)c1 | 2 | -2 | 2.9* | 4 | -11 | -17
Cc1ccccc1N1CCN(Cc2c[nH]c3ccccc23)CC1 | 20 | 1 | -1 | 48* | -17 | 4
